Test results reported in ChEMBL document CHEMBL5325460, “Versatile anti-infective properties of pyrido- and dihydropyrido[2,3-d]pyrimidine-based compounds” (Bioorg Med Chem, 2023).

Experiments:
[1] = Selectivity index, ratio of CC50 for cytotoxicity against African green monkey Vero cells to IC50 for antiparasitic activity against Toxoplasma gondii RH tachyzoites infected in African monkey Vero cells; assay type: toxicity, cell-based; conditions: read-out: Ratio CC50/IC50
Summary of the method: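 SI = Vero CC50 (3-day MTT, 540 nm read) divided by T. gondii RH IC50 (Vero host cells, microscopic count of infected cells); both values from concentration–response curves at 72 h.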

Leishmania major [2] = assay: Antileishmanial activity against Leishmania major promastigotes assessed as parasite growth inhibition measured after 72 hrs by MTT based ELISA reader analysis
[3] = Cytotoxicity against African green monkey Vero cells assessed as reduction in cell viability measured after 3 days by MTT assay; assay type: toxicity, cell-based; conditions: chlorocebus sabaeus, time 3 day
Summary of the method: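 Vero cells held 3 days with graded doses in RPMI 1640 with 5% FBS. Viability read by MTT colorimetry at 540 nm. CC50 from concentration–response curves against untreated controls; means of at least three independent experiments.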

Toxoplasma gondii = assay: Antiparasitic activity against Toxoplasma gondii RH tachyzoites infected in African green monkey Vero cells assessed as parasitic growth inhibition incubated for 72 hrs by inverted microscopic analysis; assay type: functional, organism-based
Summary of the method: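 RH-strain tachyzoites grown on Vero host cells in RPMI 1640 with 10% FBS and exposed to a range of concentrations, with atovaquone as positive control. Infected cells counted under an inverted microscope; inhibition % = (1 − infected treated / infected control) × 100. IC50 from concentration–response curves at 72 h; means of at least three independent experiments.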

Leishmania major [4] = assay: Antileishmanial activity against Leishmania major amastigotes infected in mouse macrophages assessed as parasite growth inhibition measured after 72 hrs by MTT based ELISA reader analysis; assay type: functional, organism-based; conditions: Macrophage
Summary of the method: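 L. major promastigotes from a patient isolate; amastigotes from infected BALB/c mice, grown inside mouse macrophages. Viable parasites read by MTT absorbance at 570 nm.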

[5] = target: Human immunodeficiency virus type 1 reverse transcriptase (Human immunodeficiency virus 1, UniProt Q72547); assay: Inhibition of wild type HIV-1 reverse transcriptase RNase-associated RNase H activity using RNA/DNA template-primer as substrate
Summary of the method: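 RNase H activity of wild-type RT, run independently of RDDP, with RDS1759 as positive control. Assays in triplicate; IC50 reported ± error.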

IC50 [5] [µM] | Compound | selectivity ratio [1] | IC50 (Leishmania major [2]) [µM] | CC50 at 72 h [3] [µM] | IC50 (Toxoplasma gondii) [µM] | IC50 (Leishmania major [4]) [µM]
– | COc1ccc(C2C3=C(Nc4[nH]c(=O)[nH]c(=O)c42)c2ccccc2C3=O)cc1F (stereo not drawn) | 0.74 | 7.16 | 7.16 | 9.71 | 16.9
11.2 | O=C1C2=C(Nc3[nH]c(=O)[nH]c(=O)c3C2c2ccc(O)c(O)c2)c2ccccc21 (stereo not drawn) | 0.7 | > 33.3 | 7.03 | 9.99 | > 33.3
> 100 | O=C1C2=C(Nc3[nH]c(=O)[nH]c(=O)c3C2c2ccc(O)cc2)c2ccccc21 (stereo not drawn) | 0.2 | > 34.8 | 3.95 | 20 | 22
– | COc1cc(C2C3=C(Nc4[nH]c(=O)[nH]c(=O)c42)c2ccccc2C3=O)cc(Cl)c1OC (stereo not drawn) | 0.73 | > 28.6 | 0.3 | 0.41 | 6.17
17.1 | COc1cc(C2C3=C(Nc4[nH]c(=O)[nH]c(=O)c42)c2ccccc2C3=O)cc(OC)c1O (stereo not drawn) | 0.55 | 31.7 | 6.08 | 11 | 21.2
– | COc1ccc(C2C3=C(Nc4[nH]c(=O)[nH]c(=O)c42)c2ccccc2C3=O)cc1C (stereo not drawn) | 0.3 | > 32.3 | 2.89 | 9.81 | 22.2
– | COc1cc(-c2c3c(nc4[nH]c(=O)[nH]c(=O)c24)-c2ccccc2C3=O)cc(OC)c1OC | 0.97 | > 29 | 2.02 | 2.09 | 5.8
– | COc1cc(C2C3=C(Nc4[nH]c(=O)[nH]c(=O)c42)c2ccccc2C3=O)cc(I)c1OC (stereo not drawn) | 0.89 | > 23.6 | 0.42 | 0.47 | 14
21.5 | COc1cc(C2C3=C(Nc4[nH]c(=O)[nH]c(=O)c42)c2ccccc2C3=O)cc(OC)c1OC (stereo not drawn) | 0.76 | > 28.8 | 2.1 | 2.77 | 21.2
> 100 | COc1ccc(C2C3=C(Nc4[nH]c(=O)[nH]c(=O)c42)c2ccccc2C3=O)cc1O (stereo not drawn) | 0.79 | > 32.1 | 8.99 | 11.4 | 21.3
– | COc1cc(-c2c3c(nc4[nH]c(=O)[nH]c(=O)c24)-c2ccccc2C3=O)cc(Br)c1OC | 1.24 | 26 | 2.31 | 1.87 | 16.2
– | COc1cc(-c2c3c(nc4[nH]c(=O)[nH]c(=O)c24)-c2ccccc2C3=O)cc(I)c1OC | 0.9 | 23 | 2.22 | 2.47 | 15.4
– | COc1ccc(-c2c3c(nc4[nH]c(=O)[nH]c(=O)c24)-c2ccccc2C3=O)cc1Br | 0.91 | 25.1 | 9.55 | 11.8 | 35.8
8.7 | CCOC(=O)C(=O)CC(=O)/C=C/c1cccn1Cc1ccccc1Cl | – | – | – | – | –
– | O=C1C2=C(Nc3[nH]c(=O)[nH]c(=O)c3C2c2cccc(Br)c2)c2ccccc21 (stereo not drawn) | 1.42 | 11.6 | 16.1 | 11.4 | 36.5
> 100 | COc1cc(C2C3=C(Nc4[nH]c(=O)[nH]c(=O)c42)c2ccccc2C3=O)ccc1O (stereo not drawn) | 0.74 | 35.4 | 6.16 | 8.35 | 21.3
– | C[C@@H]1[C@H](O)[C@@H](C)/C=C/C=C/C=C/C=C/C=C/C=C/C=C/[C@H](O[C@@H]2O[C@H](C)[C@@H](O)[C@H](N)[C@@H]2O)C[C@@H]2O[C@](O)(C[C@@H](O)C[C@@H](O)[C@H](O)CC[C@@H](O)C[C@@H](O)CC(=O)O[C@H]1C)C[C@H](O)[C@H]2C(=O)O [AMPHOTERICIN B] | – | 0.83 | – | – | –
– | COc1ccc(-c2c3c(nc4[nH]c(=O)[nH]c(=O)c24)-c2ccccc2C3=O)cc1OC | 0.78 | 29.4 | 0.87 | 1.12 | 6.73
– | COc1ccc(C2C3=C(Nc4[nH]c(=O)[nH]c(=O)c42)c2ccccc2C3=O)cc1Br (stereo not drawn) | 0.96 | > 27.6 | 1.73 | 1.81 | 1.9
– | O=C1C(O)=C([C@H]2CC[C@H](c3ccc(Cl)cc3)CC2)C(=O)c2ccccc21 [ATOVAQUONE] | 136 | – | 9.5 | 0.07 | –
20.3 | COc1ccc(C2C3=C(Nc4[nH]c(=O)[nH]c(=O)c42)c2ccccc2C3=O)cc1OC (stereo not drawn) | 1.1 | > 31 | 8.03 | 7.31 | 6.94
– | COc1ccc(-c2c3c(nc4[nH]c(=O)[nH]c(=O)c24)-c2ccccc2C3=O)cc1F | 0.44 | 6.68 | 4.11 | 9.25 | 15.7
– | COc1cc(C2C3=C(Nc4[nH]c(=O)[nH]c(=O)c42)c2ccccc2C3=O)cc(Br)c1OC (stereo not drawn) | 0.69 | > 25.9 | 0.5 | 0.73 | 16.4
– | COc1cc(-c2c3c(nc4[nH]c(=O)[nH]c(=O)c24)-c2ccccc2C3=O)cc(Cl)c1OC | 1.23 | 28.2 | 0.85 | 0.69 | 18.6
93.4 | O=C1C2=C(Nc3[nH]c(=O)[nH]c(=O)c3C2c2cccc(O)c2)c2ccccc21 (stereo not drawn) | 0.4 | > 34.8 | 9.46 | 23.7 | 27
